From ChEMBL document CHEMBL3046214, “Friedelane triterpenes from Celastrus vulcanicola as photosynthetic inhibitors” (J Agric Food Chem, 2010)

Tests used:
[1] = tested on: Spinacia oleracea; assay: Increase in Magnesium-transporting ATPase activity in Spinacia oleracea (spinach) leaves chloroplasts thylakoids at 1 mM
How it was run: (§1)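 Spinach chloroplasts were isolated in 350 mM sorbitol, 5 mM ascorbate, 20 mM MES pH 6.5, centrifuged at 3000g for 60 s, washed, and resuspended in 35 mM HEPES pH 7.6. Light-triggered Mg2+-ATPase activity of thylakoid membranes was measured as released inorganic phosphate. Ammonium chloride served as positive control.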

[2] = tested on: Spinacia oleracea; assay: Increase in Magnesium-transporting ATPase activity in Spinacia oleracea (spinach) leaves chloroplasts thylakoids at 3 mM; how it was run: as §1
[3] = tested on: Spinacia oleracea; assay: Increase in Magnesium-transporting ATPase activity in Spinacia oleracea (spinach) leaves chloroplasts thylakoids at 2 mM; how it was run: as §1
[4] = tested on: Spinacia oleracea; assay: Inhibition of photophosphorylation in Spinacia oleracea (spinach) leaves chloroplasts by titrimetry; assay type: functional; details: read-out: I50
How it was run: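 Intact spinach chloroplasts (20 μg Chl/mL) were osmotically broken in 3 mL of weakly buffered medium: 100 mM sorbitol, 10 mM KCl, 5 mM MgCl2, 0.5 mM KCN, 1 mM tricine-KOH pH 8.0, 50 μM MV and 1 mM ADP. ATP synthesis was taken from the medium alkalization rate in the linear part of illumination, calibrated by HCl back-titration, as μmol ATP (mg Chl)-1 h-1. I50 was obtained from concentration-activity plots; three replicates.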

| Compound | Activity [1] [%] | Activity [2] [%] | Activity [3] [%] | IC50 [4] [µM] |
| --- | --- | --- | --- | --- |
| Cl.N | 128 | 234 | 252 |  |
| C[C@H]1C(=O)CC[C@@H]2[C@]1(C)CC[C@H]1[C@@]2(C)CC[C@@]2(C)[C@@H]3CC(C)(C)CC[C@]3(C)CC[C@]12C [FRIEDELINE] |  |  |  | 182 |
| C[C@H]1C(=O)CC[C@@H]2[C@]1(C)CC[C@H]1[C@@]2(C)CC[C@@]2(C)[C@@H]3C[C@](C)(C(=O)O)CC[C@]3(C)CC[C@]12C [MAYTENOIC ACID] |  |  |  | 269 |
